Screens (PubChem)
TRPC6 inh: inhibitors of mouse TRPC6 channel; HEK293-TRPC6, membrane potential dye, ACh-evoked depolarization; hits give low values; AID 2553; B-score at 10 µM; hit rate 1.1% among 310,000;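 active = B-score under library mean minus 3 SD, initial fluorescence not abnormally high, positive integrated signal ratio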;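 note: B-score derived from integrated fluorescence ratio over the kinetic read; more negative B-score means stronger inhibition of depolarization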
TRPC4 act: TRPC4 (mouse) channel activation; Q9QUQ5; HEK293 TRPC4beta/mu-opioid, Fluo4 calcium fluorescence; hits give high values; B-score at 10 µM; hit rate 0.49% among 310,000;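 active = B-score above 5 SD of library B-scores, and initial fluorescence ratio not above library mean plus 5 SD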;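 note: positive B-score marks a calcium rise read as TRPC4 activation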
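Test system: HEK293 cells stably co-expressing mouse TRPC4beta and mu-opioid receptor | Schedule: Fluo4 dye loading 45 min at room temperature, 110 s recording | Measured by: Kinetic Fluo4 calcium fluorescence, 5 s baseline at 1 Hz | Evaluation: B score of integrated ratio | Controls: Buffer (low) and maximal DAMGO (high)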
TRPC4 PAM: TRPC4 (mouse) allosteric potentiation. Q9QUQ5. HEK293 TRPC4beta/mu-opioid, DAMGO EC20, Fluo-4 Ca2+ flux; hits give high values. B-score at 10 µM. hit rate 0.42% among 310,000;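 active = B-score of calcium response area above 5 SD of library B-scores, with initial fluorescence ratio within 5 SD of library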
TRPC4 inh: inhibitors of mouse TRPC4 channel. Q9QUQ5. HEK293 TRPC4beta/mu-opioid, DAMGO-evoked Fluo4 calcium flux; hits give low values. B-score at 10 µM. hit rate 0.39% among 300,000;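 active = B-score over 3 SD under the library average, no early fluorescence shift, positive overall ratio signal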
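test system = HEK293 cells with stable TRPC4beta plus mu-opioid receptor expression | detection = Fluo4 Ca2+ flux fluorescence | read-out = integrated fluorescence ratio relative to baseline, converted to per-well B score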
TRPC6 activator: activators of mouse TRPC6 channel | B-score at 10 µM | hit rate 0.13% among 310,000 | AID 2550 | Q61143 | HEK293-TRPC6 membrane potential dye fluorescence; hits give high values;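 active = B-score of the integrated fluorescence ratio above library mean plus 3 SD, and starting fluorescence ratio within library mean plus 5 SD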;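 note: higher score means more depolarization so channel activation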
Each line names hits and unclear results; the compound was inactive in the other large screens. Most compounds without a hit are left out; they make up all but 2.3% or so of the library.

CC(=O)C1CCN(Cc2ccccc2)CC1	none
CCC(=O)NCCc1nc2cc(NC(=O)c3cccc([N+](=O)[O-])c3)ccc2n1C	none
NC(=O)NCCN1CCN(c2ncc(C(F)(F)F)cc2Cl)CC1	TRPC4 PAM 15
COc1ccc(-c2csc(N(CCCN(C)C)C(=O)c3ccc(F)cc3)n2)cc1	none
CC(=O)Nc1ccc(S(=O)(=O)N2CCN(C(=O)c3ncoc3-c3ccccc3)CC2)cc1	none
CN1CCN(c2cc3c(c4c2[nH]c2ccccc24)C(=O)CC(C)(C)C3)CC1	TRPC4 act 79
CCCc1cc(NCCN(C)C)n2c(nc3ccccc32)c1C#N	none
Cc1ccc([N+](=O)[O-])cc1S(=O)(=O)NCC1COc2ccccc2O1 (stereo not drawn)	none
C=CCS(=O)(=O)N1CCCC(N2CCN(c3ccccc3OC)CC2)C1 (stereo not drawn)	none
Cn1c(=N)n(CC(=O)c2ccc(Br)cc2)c2ccccc21	none
CCCN1C=CC(=CC=C(C#N)C#N)C=C1	none
CCOC(=O)C1(CCOc2ccccc2)CCN(Cc2cccn2-c2ncccn2)CC1	TRPC4 inh -9
O=C(CCc1ccccc1)Nc1ccnn1C1CCN(C/C=C/c2ccccc2)CC1	TRPC4 inh -6
CN(C)c1ccc(NC(=O)CSc2nnc(-c3ccco3)c(-c3ccco3)n2)cc1	TRPC6 inh -5
CC(OC(=O)CCCNC(=O)c1ccc(Cl)cc1)C(=O)N(C)Cc1ccccc1 (stereo not drawn)	none
CC(C)(c1ccccc1)c1ccc(OCC(O)CNC2CCN(Cc3ccccc3)CC2)cc1 (stereo not drawn)	TRPC4 act 92
CC1(C)SC[C@H](C(=O)Nc2cccc(Cl)c2)N1C=O	none
COCCCN(C(=S)NC(=O)c1ccc(C(C)(C)C)cc1)c1c(N)n(Cc2ccccc2)c(=O)[nH]c1=O	none
CCOP(=O)(c1ccccc1)c1nc(-c2ccccc2C)oc1N1CCCCC1 (stereo not drawn)	TRPC4 PAM 11
CC(=O)c1ccc(NC(=O)CCCN2C(=O)C(c3ccccc3)Oc3cccnc32)cc1 (stereo not drawn)	none
O=C(O)C1C2C=CC(O2)C1C(=O)Nc1cccc(C(F)(F)F)c1 (stereo not drawn)	none
Cc1noc(/C=C/c2cccs2)c1S(=O)(=O)N1CCC(C(=O)NCCCN2CCCC(C)C2)CC1 (stereo not drawn)	TRPC4 PAM 10
CCN(CC)S(=O)(=O)c1ccc(N2CCN(c3cccc(OC)c3)CC2)c([N+](=O)[O-])c1	none
Cn1c(=O)c2sccc2n2c(CCCC(=O)NC3CCN(Cc4ccccc4)CC3)nnc12	TRPC4 PAM 14
C[C@H](NC(=O)C1CCN(S(=O)(=O)c2ccccc2)CC1)C(=O)NCc1ccc(F)cc1	none
CCN1C(N(C)CCc2cccs2)=N[C@@H](c2ccccc2)C(C(=O)OC)=C1C	TRPC4 inh -5
c1ccc(-c2ccc(-c3ccccn3)nn2)nc1	TRPC6 inh -11.1
CCN1CCCC1CNC(=O)c1cc(OC)c(OC)c(OC)c1 (stereo not drawn)	none
C=CCn1c(SCCN2CCOCC2)nc2c1c(=O)[nH]c(=O)n2C	TRPC4 PAM 23
CNCCCOc1ccc(C)cc1Br	TRPC4 PAM 14
Cc1c(Cc2ccccc2)c(NCCCO)n2c(nc3ccccc32)c1C#N	none
O=Cc1cccc(OC(=O)Nc2ccccc2)c1	none
CCOC(=O)Cn1c2c(c(=N)c3c1CCC3)CCC2	none
COc1ccc(CCC(C)NCC2CCCCC2)cc1 (stereo not drawn)	TRPC4 inh -7
CCOC(=O)C1CCN(CC(O)COc2ccc(C(C)(C)C)cc2)CC1 (stereo not drawn)	TRPC4 inh -6
O=[N+]([O-])c1ccc(NC(=S)N2CCc3ccccc3C2)cc1	TRPC4 inh -6
CCCN(CCC)CCCNC(=S)Nc1ccc2nc3n(c(=O)c2c1)CCCCC3	TRPC4 PAM 14
Cc1cc(C2CC(=O)Nc3ccccc3S2)c(C)s1 (stereo not drawn)	none
COc1ccccc1N1CCN(C2CCCN(C(=O)c3oc(C)cc3C)C2)CC1 (stereo not drawn)	TRPC4 act 54
